Laboratory results published in ChEMBL document CHEMBL1150302, “Aminoacyl-tRNA synthetase inhibitors as potent and synergistic immunosuppressants” (J Med Chem, 2008).
pIC50: −log10 of the molar value. Active and inactive are the calls of the source. No cut-off for these calls is given here.

Legend:
PBMC [1] = test: Immunosuppressive activity against human PBMC assessed as inhibition of allogenic mixed lymphocyte reaction; format: functional, cell-based
Method in brief: (§1)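 Responder cells taken from the Ficoll-plasma interface, washed three times (0.12 × 10⁶), cocultured for 6 days with mitomycin C-treated RPMI 1788 stimulator cells (0.045 × 10⁶) and compound in RPMI 1640 with 10% fetal calf serum. Pulsed after five days with 1 µCi methyl-³H thymidine, harvested 18 h later and counted. cpm converted to % inhibition versus compound-free MLR.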

PBMC [2] = test: Immunosuppressive activity against human PBMC assessed as inhibition of allogenic mixed lymphocyte reaction at 0.5 uM; format: functional; method in brief: as §1
PBMC [3] = test: Immunosuppressive activity against human PBMC assessed as inhibition of allogenic mixed lymphocyte reaction at 0.1 uM; format: functional; method in brief: as §1
PBMC [4] = test: Immunosuppressive activity against human PBMC assessed as inhibition of allogenic mixed lymphocyte reaction at 0.0004 uM; format: functional; method in brief: as §1
PBMC [5] = test: Immunosuppressive activity against human PBMC assessed as inhibition of allogenic mixed lymphocyte reaction at 0.0008 uM; format: functional; method in brief: as §1
PBMC [6] = test: Immunosuppressive activity against human PBMC assessed as inhibition of allogenic mixed lymphocyte reaction at 0.01 uM; format: functional; method in brief: as §1
PBMC [7] = test: Immunosuppressive activity against human PBMC assessed as inhibition of allogenic mixed lymphocyte reaction at 0.06 uM; format: functional; method in brief: as §1
PBMC [8] = test: Immunosuppressive activity against human PBMC assessed as inhibition of allogenic mixed lymphocyte reaction at 0.08 uM; format: functional; method in brief: as §1
PBMC [9] = test: Immunosuppressive activity against human PBMC assessed as inhibition of allogenic mixed lymphocyte reaction upto 10 uM; format: functional, cell-based; method in brief: as §1
PBMC [10] = test: Immunosuppressive activity against human PBMC assessed as inhibition of allogenic mixed lymphocyte reaction at 1.0 uM; format: functional; method in brief: as §1

| Structure (SMILES) | pIC50 (PBMC [1]) | also measured |
| --- | --- | --- |
| C[C@H](N)C(=O)NS(=O)(=O)OC[C@H]1O[C@@H](n2cnc3c(N)ncnc32)[C@H](O)[C@@H]1O [ALASA] | 5.77 | inhibition at 0.5 µM (PBMC [2]): 4.9%; inhibition at 0.1 µM (PBMC [3]): 6.5% |
| CC[C@H](N)C(=O)NS(=O)(=O)OC[C@H]1O[C@@H](n2cnc3c(N)ncnc32)[C@H](O)[C@@H]1O | 5.26 | – |
| CC(C)C[C@H](N)C(=O)NS(=O)(=O)OC[C@H]1OC[C@@H](n2cnc3c(N)ncnc32)[C@H](O)[C@@H]1O | 6.00 | – |
| Nc1ncnc2c1ncn2[C@@H]1O[C@H](COS(=O)(=O)NC(=O)[C@@H](N)CS)[C@@H](O)[C@H]1O | 6.40 | – |
| Nc1ncnc2c1ncn2[C@@H]1CO[C@H](COS(=O)(=O)NC(=O)[C@H](Cc2ccccc2)NCc2ccccc2)[C@@H](O)[C@H]1O | 7.10 | – |
| CC(C)C[C@H](N)C(=O)NS(=O)(=O)OC[C@H]1O[C@@H](n2cnc3c(N)ncnc32)[C@H](O)[C@@H]1O [LEUSA] | 5.96 | inhibition at 0.5 µM (PBMC [2]): 16.3%; inhibition at 0.1 µM (PBMC [3]): 16% |
| CSCC[C@H](N)C(=O)NS(=O)(=O)OC[C@H]1OC[C@@H](n2cnc3c(N)ncnc32)[C@H](O)[C@@H]1O | 5.28 | – |
| Nc1ncnc2c1ncn2[C@@H]1O[C@H](COS(=O)(=O)NC(=O)[C@@H](N)Cc2ccc(O)cc2)[C@@H](O)[C@H]1O | 5.25 | – |
| CO[C@H]1C[C@@H]2CC[C@@H](C)[C@@](O)(O2)C(=O)C(=O)N2CCCC[C@H]2C(=O)O[C@H]([C@H](C)C[C@@H]2CC[C@@H](O)[C@H](OC)C2)CC(=O)[C@H](C)/C=C(\C)[C@@H](O)[C@@H](OC)C(=O)[C@H](C)C[C@H](C)/C=C/C=C/C=C/1C [SIROLIMUS] | – | inhibition at 0.0004 µM (PBMC [4]): 13.1%; inhibition at 0.0008 µM (PBMC [5]): 32.5% |
| Nc1ncnc2c1ncn2[C@@H]1O[C@H](COS(=O)(=O)NC(=O)[C@@H](N)Cc2ccccc2)[C@@H](O)[C@H]1O [PHESA] | 6.00 | inhibition at 0.5 µM (PBMC [2]): 53.4%; inhibition at 0.1 µM (PBMC [3]): 10.7% |
| CC(C)C[C@H](N)C(=O)NS(=O)(=O)OC[C@H]1OC[C@@H](n2cnc3c(N)ncnc32)C[C@@H]1O | 5.17 | – |
| Nc1ncnc2c1ncn2[C@@H]1O[C@H](COS(=O)(=O)NC(=O)[C@@H]2CCN2)[C@@H](O)[C@H]1O | 6.22 | – |
| Nc1ncnc2c1ncn2[C@@H]1CO[C@H](COS(=O)(=O)NC(=O)[C@@H]2CCCN2)[C@@H](O)[C@H]1O | 6.12 | – |
| Nc1ncnc2c1ncn2[C@@H]1O[C@H](COS(=O)(=O)NC(=O)[C@@H](N)Cc2cnc[nH]2)[C@@H](O)[C@H]1O | 6.00 | inhibition at 0.1 µM (PBMC [3]): 12.4% |
| NC(=O)CC[C@H](N)C(=O)NS(=O)(=O)OC[C@H]1O[C@@H](n2cnc3c(N)ncnc32)[C@H](O)[C@@H]1O | 6.10 | – |
| Nc1ncnc2c1ncn2[C@@H]1O[C@H](COS(=O)(=O)NC(=O)[C@@H](N)Cc2c[nH]cn2)[C@@H](O)[C@H]1F | 6.35 | – |
| Nc1ncnc2c1ncn2[C@@H]1O[C@H](COS(=O)(=O)NC(=O)[C@@H](N)CC(=O)O)[C@@H](O)[C@H]1O | 5.62 | – |
| CSCC[C@H](N)C(=O)NS(=O)(=O)OC[C@H]1OC[C@@H](n2cnc3c(N)ncnc32)C[C@@H]1O | 5.26 | – |
| C[C@@H](O)[C@H](N)C(=O)NS(=O)(=O)OC[C@H]1O[C@@H](n2cnc3c(N)ncnc32)[C@H](O)[C@@H]1O | 5.28 | – |
| Nc1ncnc2c1ncn2[C@@H]1CO[C@H](COS(=O)(=O)NC(=O)[C@@H](N)Cc2c[nH]cn2)[C@@H](O)C1 | 5.17 | – |
| C=C(C)CC(N)C(=O)NS(=O)(=O)OC[C@H]1O[C@@H](n2cnc3c(N)ncnc32)[C@H](O)[C@@H]1O (mixture of isomers) | 6.26 | – |
| Nc1ncnc2c1ncn2[C@@H]1O[C@H](COS(=O)(=O)NC(=O)[C@@H]2CCCN2)[C@@H](O)[C@H]1F | 6.52 | – |
| Nc1ncnc2c1ncn2[C@@H]1CO[C@H](COS(=O)(=O)NC(=O)[C@@H](N)Cc2c[nH]cn2)[C@@H](O)[C@H]1O | 5.92 | – |
| C[C@H](N)C(=O)NS(=O)(=O)OC[C@H]1OC[C@@H](n2cnc3c(N)ncnc32)[C@H](O)[C@@H]1O | 6.52 | inhibition at 0.5 µM (PBMC [2]): 68% |

| Structure (SMILES) | pIC50 (PBMC [1]) | also measured |
| --- | --- | --- |
| C/C=C/C[C@@H](C)[C@@H](O)[C@H]1C(=O)N[C@@H](CC)C(=O)N(C)CC(=O)N(C)[C@@H](CC(C)C)C(=O)N[C@@H](C(C)C)C(=O)N(C)[C@@H](CC(C)C)C(=O)N[C@@H](C)C(=O)N[C@H](C)C(=O)N(C)[C@@H](CC(C)C)C(=O)N(C)[C@@H](CC(C)C)C(=O)N(C)[C@@H](C(C)C)C(=O)N1C [CYCLOSPORINE] | – | inhibition at 0.01 µM (PBMC [6]): 32%; inhibition at 0.06 µM (PBMC [7]): 65.7%; inhibition at 0.08 µM (PBMC [8]): 75.2% |
| Nc1ncnc2c1ncn2[C@@H]1O[C@H](COS(=O)(=O)NC(=O)[C@@H](N)Cc2c[nH]c3ccccc23)[C@@H](O)[C@H]1O | 6.30 | inhibition at 0.5 µM (PBMC [2]): 27.6%; inhibition at 0.1 µM (PBMC [3]): 2.3% |
| N=C(N)NCCC[C@H](N)C(=O)NS(=O)(=O)OC[C@H]1OC[C@@H](n2cnc3c(N)ncnc32)C[C@@H]1O | 6.22 | – |
| N=C(N)NCCC[C@H](N)C(=O)NS(=O)(=O)OC[C@H]1OC[C@@H](n2cnc3c(N)ncnc32)[C@H](O)[C@@H]1O | 6.22 | – |
| Nc1ncnc2c1ncn2[C@@H]1CO[C@H](COS(=O)(=O)NC(=O)[C@@H]2CCCN2)[C@@H](O)C1 | 5.55 | – |
| Nc1ncnc2c1ncn2[C@@H]1O[C@H](COS(=O)(=O)NC(=O)[C@@H]2CSCN2)[C@@H](O)[C@H]1O | 6.26 | – |
| CC(C)C[C@H](N)C(=O)NS(=O)(=O)OC[C@H]1O[C@@H](n2cnc3c(N)ncnc32)[C@H](F)[C@@H]1O | 6.35 | – |
| Nc1ncnc2c1ncn2[C@@H]1O[C@H](COS(=O)(=O)NC(=O)[C@@H](N)CCC(=O)O)[C@@H](O)[C@H]1O | 5.31 | – |
| C[C@H](N)C(=O)NS(=O)(=O)OC[C@H]1OC[C@@H](n2cnc3c(N)ncnc32)C[C@@H]1O | 5.26 | – |
| Nc1ncnc2c1ncn2[C@@H]1O[C@H](COS(=O)(=O)NC(=O)[C@@H]2CCCN2)[C@@H](O)[C@H]1O | 6.15 | inhibition at 0.5 µM (PBMC [2]): 18.6%; inhibition at 0.1 µM (PBMC [3]): -2.7% |
| Nc1ncnc2c1ncn2[C@@H]1O[C@H](COS(=O)(=O)NC(=O)[C@H](Cc2ccccc2)NCc2ccccc2)[C@@H](O)[C@H]1O | 6.70 | inhibition at 0.1 µM (PBMC [3]): 31.1% |
| CSCC[C@H](N)C(=O)NS(=O)(=O)OC[C@H]1O[C@@H](n2cnc3c(N)ncnc32)[C@H](F)[C@@H]1O | 6.40 | – |
| NCC(=O)NS(=O)(=O)OC[C@H]1O[C@@H](n2cnc3c(N)ncnc32)[C@H](O)[C@@H]1O | 6.10 | – |
| Nc1ncnc2c1ncn2[C@@H]1O[C@H](COS(=O)(=O)NC(=O)[C@@H](N)CO)[C@@H](O)[C@H]1O | 5.32 | – |
| CC(C)[C@H](N)C(=O)NS(=O)(=O)OC[C@H]1O[C@@H](n2cnc3c(N)ncnc32)[C@H](O)[C@@H]1O | 5.25 | – |
| C/C(=C\C(=O)OCCCCCCCCC(=O)O)C[C@@H]1OC[C@H](C[C@@H]2O[C@H]2[C@@H](C)[C@H](C)O)[C@@H](O)[C@H]1O | – | Activity (PBMC [9]): inactive |
| NCCCC[C@H](N)C(=O)NS(=O)(=O)OC[C@H]1O[C@@H](n2cnc3c(N)ncnc32)[C@H](O)[C@@H]1O | 6.00 | inhibition at 1 µM (PBMC [10]): 67% |
| CSCC[C@H](N)C(=O)NS(=O)(=O)OC[C@H]1O[C@@H](n2cnc3c(N)ncnc32)[C@H](O)[C@@H]1O | 6.30 | inhibition at 0.5 µM (PBMC [2]): 28.4% |
| C[C@H](N)C(=O)NS(=O)(=O)OC[C@H]1O[C@@H](n2cnc3c(N)ncnc32)[C@H](F)[C@@H]1O | 6.40 | – |
| N=C(N)NCCC[C@H](N)C(=O)NS(=O)(=O)OC[C@H]1O[C@@H](n2cnc3c(N)ncnc32)[C@H](O)[C@@H]1O | 6.00 | – |
| NC(=O)C[C@H](N)C(=O)NS(=O)(=O)OC[C@H]1O[C@@H](n2cnc3c(N)ncnc32)[C@H](O)[C@@H]1O | 6.52 | – |
| CC[C@H](C)[C@H](N)C(=O)NS(=O)(=O)OC[C@H]1O[C@@H](n2cnc3c(N)ncnc32)[C@H](O)[C@@H]1O | 5.25 | – |
| CCC[C@H](N)C(=O)NS(=O)(=O)OC[C@H]1O[C@@H](n2cnc3c(N)ncnc32)[C@H](O)[C@@H]1O | 5.33 | – |
